This passage reports IC50, selectivity ratio and Activity results from ChEMBL document CHEMBL1143376, “Synthesis and biological evaluation of extraordinarily potent C-10 carba artemisinin dimers against P. falciparum malaria parasites and HL-60 cancer cells” (Bioorg Med Chem, 2009).

The subject of one data set is HL-60. The experiment in a line: Anticancer activity against human HL60 cells by MTT assay. The data set is classed as functional, cell-based. In short, it runs like this: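 HL-60 cells grown in RPMI-1640 with 10% v/v FBS and 1% v/v L-glutamine, 37 °C, 5% CO2, kept below 1 × 10⁶ cells/mL, passages 5–15. Seeded at 2.5 × 10⁴/well in triplicate and exposed for 72 h to […]. DMSO final below 0.5% v/v. Read by MTT (4 h) then SDS/DMF lysis (4 h), A570/590, as % of vehicle. IC50 taken from inhibition curves; experiments repeated at least three times.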
On the technique in general: Tetrazolium assays rely on reduction of a dye to a coloured formazan, in cell work by metabolically active cells.

The test system of data set [1] is Plasmodium falciparum. The experiment in a line: Antimalarial activity against chloroquine-sensitive Plasmodium falciparum 3D7 by [3H]hypoxanthine uptake. In kind it is functional, organism-based.
Data set [2] deals with Plasmodium falciparum. The data set can be described thus: Antimalarial activity against chloroquine-resistant Plasmodium falciparum K1 by [3H]hypoxanthine uptake. The data set is classed as functional, organism-based.
Data set [3] can be described thus: Therapeutic index, ratio of IC50 for human HL60 cells to IC50 for Plasmodium falciparum. The data set is classed as cell-based, HL-60. To be noted: read-out: TI.
The subject of another data set is PBMC. The experiment in a line: Toxicity in PBMC at 250 uM. The data set is classed as cell-based.

pIC50: −log10 of the molar value.

In general, pIC50 refers to −log10 of the IC50, conventionally taken in molar units. Low readings indicate a high IC50, high ones a low IC50. As for `C[C@H]1[C@@H](CCNC(=O)NCC[C@H]2O[C@@H]3O[C@@]4(C)CC[C@H]5[C@H](C)CC[C@@H]([C@H]2C)[C@@]35OO4)O[C@@H]2O[C@@]3(C)CC[C@H]4[C@H](C)CC[C@@H]1[C@@]24OO3`, the figures for the pIC50 in the data set on HL-60 and in the data set with Plasmodium falciparum [1] were below 4.00 and below 7.22, respectively.

Take `C[C@H]1[C@@H](CCOC(=O)OCC[C@H]2O[C@@H]3O[C@@]4(C)CC[C@H]5[C@H](C)CC[C@@H]([C@H]2C)[C@@]35OO4)O[C@@H]2O[C@@]3(C)CC[C@H]4[C@H](C)CC[C@@H]1[C@@]24OO3`: the pIC50 in the data set on HL-60 is below 4.00; in the data set on Plasmodium falciparum [1], 8.34.

Regarding `COP(=O)(OCCC[C@H]1O[C@@H]2O[C@@]3(C)CC[C@H]4[C@H](C)CC[C@@H]([C@H]1C)[C@@]24OO3)OCCC[C@H]1O[C@@H]2O[C@@]3(C)CC[C@H]4[C@H](C)CC[C@@H]([C@H]1C)[C@@]24OO3`, the pIC50 in the data set with HL-60 was 7.30; with Plasmodium falciparum [1], 8.32.

In the case of `C[C@H]1[C@@H](CCN2CCC(C3CCN(CC[C@H]4O[C@@H]5O[C@@]6(C)CC[C@H]7[C@H](C)CC[C@@H]([C@H]4C)[C@@]57OO6)CC3)CC2)O[C@@H]2O[C@@]3(C)CC[C@H]4[C@H](C)CC[C@@H]1[C@@]24OO3`, the pIC50 is 6.40 in the data set with HL-60 and 9.34 in the data set on Plasmodium falciparum [1].

For `C[C@@H]1[C@@H](COP(=O)(OC[C@H]2O[C@@H]3O[C@@]4(C)CC[C@H]5[C@H](C)CC[C@@H]([C@@H]2C)[C@@]35OO4)Oc2ccccc2)O[C@@H]2O[C@@]3(C)CC[C@H]4[C@H](C)CC[C@@H]1[C@@]24OO3`, the results for the negative logarithm of the IC50 (pIC50) in the data set with HL-60 and in the data set with Plasmodium falciparum [1] were 5.98 and 8.22, respectively.

As to `C[C@H]1[C@@H](CCCOP(=O)(OCCC[C@H]2O[C@@H]3O[C@@]4(C)CC[C@H]5[C@H](C)CC[C@@H]([C@H]2C)[C@@]35OO4)Oc2ccccc2)O[C@@H]2O[C@@]3(C)CC[C@H]4[C@H](C)CC[C@@H]1[C@@]24OO3`, the pIC50 is 6.60 with HL-60 and 9.68 with Plasmodium falciparum [1].

Turning to `C[C@H]1[C@@H](CCNC(=O)C[C@H]2O[C@@H]3O[C@@]4(C)CC[C@H]5[C@H](C)CC[C@@H]([C@H]2C)[C@@]35OO4)O[C@@H]2O[C@@]3(C)CC[C@H]4[C@H](C)CC[C@@H]1[C@@]24OO3`, the pIC50 with HL-60 is 7.00; with Plasmodium falciparum [1] it was 10.52.

On to `COP(=O)(OC[C@H]1O[C@@H]2O[C@@]3(C)CC[C@H]4[C@H](C)CC[C@@H]([C@@H]1C)[C@@]24OO3)OC[C@H]1O[C@@H]2O[C@@]3(C)CC[C@H]4[C@H](C)CC[C@@H]([C@@H]1C)[C@@]24OO3`, for which the pIC50 was 6.11 in the data set with HL-60 and 8.32 in the data set with Plasmodium falciparum [1].

Regarding `COP(=O)(OCC[C@H]1O[C@@H]2OC3(C)CC[C@H]4[C@H](C)CC[C@@H]([C@H]1C)[C@@]24OO3)OCC[C@H]1O[C@@H]2OC3(C)CC[C@H]4[C@H](C)CC[C@@H]([C@H]1C)[C@@]24OO3` (single isomer, unassigned), the pIC50 in the data set on Plasmodium falciparum [2] was 9.70; in the data set on HL-60, 7.15. Moreover, in data set [3], the selectivity ratio is above 500. Besides, in the data set on PBMC, the Activity result is reported as “Non-toxic”.

For the compound `C[C@H]1[C@@H](CCOP(=O)(OCC[C@H]2O[C@@H]3OC4(C)CC[C@H]5[C@H](C)CC[C@@H]([C@H]2C)[C@@]35OO4)Oc2ccccc2)O[C@@H]2OC3(C)CC[C@H]4[C@H](C)CC[C@@H]1[C@@]24OO3` (single isomer, unassigned), the pIC50 with Plasmodium falciparum [2] was 9.30; in the data set with HL-60 it was 6.57. In data set [3], the selectivity ratio is above 500. Besides, the Activity result with PBMC is given as “Non-toxic”.

In the case of `CO[C@H]1O[C@@H]2O[C@@]3(C)CC[C@H]4[C@H](C)CC[C@@H]([C@H]1C)[C@@]24OO3` [ARTEMETHER], the values for the pIC50 in the data set on Plasmodium falciparum [2] and with Plasmodium falciparum [1] were 8.45 and 8.68, respectively.

For `C[C@@H]1CC[C@H]2[C@@H](C)C(=O)O[C@@H]3O[C@@]4(C)CC[C@@H]1[C@]32OO4` [ARTEMISININ], the pIC50 in the data set with Plasmodium falciparum [1] was 7.91.

`C[C@H]1[C@@H](O)O[C@@H]2O[C@@]3(C)CC[C@H]4[C@H](C)CC[C@@H]1[C@@]24OO3` [ARTENIMOL] gave a negative logarithm of the IC50 (pIC50) with HL-60 of 5.62.

`COc1cccc2c1C(=O)c1c(O)c3c(c(O)c1C2=O)C[C@@](O)(C(=O)CO)C[C@@H]3O[C@H]1C[C@H](N)[C@H](O)[C@H](C)O1` [DOXORUBICIN] showed a pIC50 in the data set on HL-60 of 7.74.
